Only some compounds are listed: those with a hit (about 1.6% of all), similar ones and a draw of the others.
Yeast life ext – extends the lifespan of yeast | 130,000 tested, 0.68% active | inhibition of the nicotinamide effect, % at 10 µM | S. cerevisiae growth with nicotinamide, OD615; deaD strain in restrictive glucose medium;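 active = inhibition above a set limit, placed 3 SD over the median of all compounds, cut at about 26% in these data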;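 also: 0% = nicotinamide-treated wells and 100% = cells grown without nicotinamide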
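Buffer or medium: CSMM-D glucose medium, restrictive; test system: modified budding yeast, DeaD strain; compound: single dose 10 µM compound, 0.25% DMSO; schedule: culture preincubation 4 h, compound exposure 48 h, both 30 °C; detection: optical density (absorbance) at 615 nm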
RBBP9 inh – human RBBP9 hydrolase inhibition. O75884. recombinant RBBP9, FP-Rh probe fluorescence polarization. inhibition, % at 7.94 µM. 220,000 tested, 0.2% active. AID 1515;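 active = inhibition above the campaign mean of all tested compounds plus 3 SD, cut at about 14% in these data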;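 also: plate controls were DMSO wells with RBBP9 for no effect and wells lacking RBBP9 protein for full effect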
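System: RBBP9 protein | Quantity: 2.5 µM RBBP9 dispensing solution, before mixing | Reagent: FP-Rh probe, 375 nM dispensing solution | Timing: Enzyme-compound preincubation 30 min, then probe labeling 45 min, 25 °C | Measured by: Fluorescence polarization | Read-out: % inhibition | Replication: One well per compound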
p47phox inh – p47phox (human) inhibition; p47phox/p22phox peptide binding, fluorescence polarization, 2 h; 220,000 tested, 0.53% active; AID 1274; inhibition, % at 24.7 µM; P14598;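 active = inhibition above about 30%, limit read from the data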;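 also: 0% = p47phox with labelled peptide and 100% = labelled peptide alone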
Target sequence (P14598 whole entry, looked up): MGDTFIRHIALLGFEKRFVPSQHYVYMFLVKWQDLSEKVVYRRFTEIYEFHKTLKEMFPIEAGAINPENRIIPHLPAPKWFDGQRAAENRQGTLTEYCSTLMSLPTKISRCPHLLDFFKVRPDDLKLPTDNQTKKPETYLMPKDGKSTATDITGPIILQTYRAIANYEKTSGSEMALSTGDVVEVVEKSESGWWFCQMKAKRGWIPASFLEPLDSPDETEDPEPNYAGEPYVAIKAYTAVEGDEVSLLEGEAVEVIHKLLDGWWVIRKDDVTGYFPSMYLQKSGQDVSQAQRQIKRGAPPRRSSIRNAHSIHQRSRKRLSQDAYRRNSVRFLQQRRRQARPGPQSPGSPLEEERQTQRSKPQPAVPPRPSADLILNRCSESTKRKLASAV
BB579 growth dn – yeast BB579 growth reduction in restrictive medium. S. cerevisiae BB579 growth, OD615, 48 h. inhibition, % at 10 µM. 140,000 tested, 0.51% active. AID 804;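 active = inhibition above a set limit, 3 SD over the mean compound inhibition, cut at about 44% in these data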
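System: DeaD yeast strain BB579; buffer or medium: CSMM-D dextrose restrictive medium; technique: OD at 615 nm; schedule: 4 h cell preincubation, 48 h compound exposure, 30 °C humidified; doses: single 10 µM dose; controls: amphotericin B 10 µg/mL, positive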
TbHK1 inh – T. brucei hexokinase 1 inhibition | recombinant TbHK1, G6PDH-coupled NADH A340 | inhibition, % at 10 µM | 220,000 tested, 0.11% active | AID 1430;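 active = inhibition of 50% or more in the single-dose primary screen; inactive = inhibition below 50%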
sdo1 growth – compounds rescuing growth of sdo1-depleted yeast, bone marrow failure model | S. cerevisiae sdo1-depleted JHY4D growth rescue, OD600 30 h; stronger effect = higher value; pdr5 snq2 efflux-pump mutant strain | z-score at 10 µM | 140,000 tested, 0.21% active;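 active = z-score above 3 at both the 24 hr and the 30 hr optical density reads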;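 also: z-score against mean and SD of all compound wells on the same plate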
* marks the source's active call; other numbers are inactive results; . = not tested or not shown.

SMILES | Yeast life ext | RBBP9 inh | p47phox inh | BB579 growth dn | TbHK1 inh | sdo1 growth
O=S(=O)(NCC1CCCO1)c1ccc(Br)s1 (stereo not drawn) | -2.6 | -5.2 | -5.3 | -21.4 | 9.5 | 0.98
Cc1cc(C(F)(F)F)nn1Cc1n[nH]c(=S)n1-c1cccc(Cl)c1 | -16.6 | -9.7 | 2.3 | -55.7 | 1.2 | 0.64
CC(C)(C)C(=O)O/N=C1/C(=O)N(c2ccccc2)c2ccccc21 | -14.5 | -13.4 | -14.0 | 67.2* | -3.3 | -2.13
CC(C)(C)c1ccc(OCC(=O)NNC(=S)NC(=O)c2ccccc2[N+](=O)[O-])c(Br)c1 | 31.3* | -8.5 | -7.1 | -37.9 | 5.9 | 0.47
CN=c1scc(C)n1/N=C/c1ccc(O)c(O)c1O | -14.2 | 4.7 | -8.9 | -24.6 | -11.3 | -0.15
O=C(CSc1nnc(C2COc3ccccc3O2)o1)Nc1nccs1 (stereo not drawn) | -10.5 | -6.9 | 37.4* | 5.5 | -0.1 | 0.56
CCOC(=O)Cn1c(=O)oc2cc(S(=O)(=O)NCCc3ccc(OCC)c(OCC)c3)ccc21 | -5.3 | -3.2 | 102.9* | -19.2 | 0.3 | 0.5
Cc1nn(C)cc1S(=O)(=O)N1CCN(Cc2ccc(F)cc2Cl)CC1 | . | -1.9 | 12.3 | . | -3.6 | .
O=C(c1ccccc1)c1nc2ccccc2[nH]c1=O | 76.2* | -6.3 | -18.2 | -52.8 | -10.9 | -0.07
O=C1OCC(CO)(CO)N=C1NNc1ccc(Cl)c(Cl)c1 | -19.3 | -5.7 | 8.7 | 97.9* | 1.3 | -1.99
CN1CCN(C(=O)c2ccccc2-c2nc(-c3ccccc3)no2)CC1 | 1.2 | -3.3 | -9.1 | -30.6 | 2.6 | -0.18
Cn1c(=O)c(NC2CCCCC2)c2c3c(cccc31)C(=O)c1ccccc1-2 | . | -1.5 | -55.6 | . | -0.3 | .
Cc1ccc2c(N)c(C)ccc2c1 | -12.7 | -6.8 | -15.7 | -5.3 | -2.0 | -0.49
COC(=O)CCN1CCN(S(=O)(=O)c2ccccc2Br)CC1 | . | -11.7 | -4.7 | . | 3.8 | .
O=C(Cc1cccs1)N(Cc1ccco1)C1(C(=O)NC2CCCCC2)CCCCC1 | -6.2 | -4.5 | 42.8* | -4.2 | 6.6 | 2.15
CCc1nnc(NS(=O)(=O)c2ccc(Nc3ccc4nonc4c3[N+](=O)[O-])cc2)s1 | . | -3.8 | -2.0 | . | -8.1 | .
Cc1[nH]n(-c2ccccc2)c(=S)c1C=Nc1ccc([N+](=O)[O-])cc1 | 0.4 | -8.0 | 87.4* | -14.2 | -23.0 | 0.15
COc1ccc(Cl)cc1C(=O)C1CCCN(Cc2cnc(N3CCOCC3)s2)C1 (stereo not drawn) | . | -5.3 | 47.1* | . | -10.2 | .
CN1C2=CC=CC=CC2=[N+](C)C12C=CC(=[N+]([O-])[O-])C=C2[N+](=O)[O-] (stereo not drawn) | . | -1.6 | -58.2 | . | -16.0 | .
CC1CCCCN1C(=O)C12CCC(C)(/C(=N/O)C1)C2(C)C (stereo not drawn) | 1.0 | -3.0 | 37.3* | -16.7 | 0.8 | -0.08
Cc1cc(C(F)(F)F)nn1Cc1n[nH]c(=S)n1-c1ccc(Cl)cc1 | -26.8 | 0.7 | 31.1* | -11.9 | -5.2 | 0.8
Cc1cc(Cl)ccc1N=c1ssnc1Cl | -12.7 | -4.9 | 1.4 | 63.1* | -0.7 | -2.59
COc1ccc(-c2cnnc(N/N=C/c3ccc(-c4ccc([N+](=O)[O-])cc4)o3)n2)cc1 | . | -5.9 | 59.6* | . | -31.2 | .
Cc1ccc(S(=O)(=O)N(C(=O)c2ccncc2)c2ccc(OC(=O)c3ccncc3)c3ccccc23)c(C)c1 | 36.8* | 4.9 | -32.3 | -69.7 | -13.5 | -0.39
COc1ccc(NC(=O)N2CCN(S(C)(=O)=O)CC2)c(OC)c1 | . | -3.5 | -4.4 | . | 7.6 | .
SMILES | Yeast life ext | RBBP9 inh | p47phox inh | BB579 growth dn | TbHK1 inh | sdo1 growth
Oc1c(Cl)cc(Cl)cc1C=Nc1ccccc1N1CCCC1 | 28.3* | 0.0 | -19.8 | -24.6 | 6.6 | -0.47
CN(Cc1ccccc1)C(=O)COC(=O)c1ccc(Cl)cc1N | . | -3.8 | 1.0 | . | -3.1 | .
Cc1ccc(S(=O)(=O)N(C)C)cc1NC(=S)N1CCN(Cc2ccc3c(c2)OCO3)CC1 | . | -2.6 | -4.5 | . | -5.2 | .
Cc1ccc(S(=O)(=O)N2CCN(C(=O)CCC(=O)NCCc3ccc(F)cc3)CC2)cc1 | . | 5.2 | -1.5 | . | -3.8 | .
Cc1ccc(-n2ncc3c(NCc4ccc5c(c4)OCO5)ncnc32)c(C)c1 | -4.8 | -4.4 | -5.5 | -18.1 | -2.8 | 14.1*
COc1ccc(C(OC(=O)c2ccco2)C(=O)NC(C)(C)C)cc1 (stereo not drawn) | . | -10.1 | -7.3 | . | -3.6 | .
CCn1c(SCC(=O)Nc2nc(-c3ccc(C)cc3)cs2)nnc1-c1ccccc1 | -7.5 | -3.1 | -14.9 | -26.3 | -0.9 | -0.82

Assay outcomes as filed in PubChem.
